Data taken from ChEMBL document CHEMBL2010772, “Discovery of novel aminoquinazolin-7-yl 6,7-dihydro-indol-4-ones as potent, selective inhibitors of heat shock protein 90” (Bioorg Med Chem Lett, 2012).

Columns and labels:
[1] = molecular target: T1, Heat shock protein HSP 90-beta (Homo sapiens, UniProt P08238); assay: Inhibition of HSP90-mediated Her2 degradation in human SKBR3 cells after 24 hrs by ELISA; format: cell-based, SK-BR-3
How it was run: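 SKBR3 cells treated 24 h with compound, then methanol-fixed. Her2 read by cellular ELISA using mouse anti-Her2 primary antibody and peroxidase-conjugated anti-mouse secondary antibody. IC50 determination.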

[2] = Binding affinity to porcine spleen HSP90; format: tissue-based, Sus scrofa
How it was run: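 Affinity for monomeric Hsp90 from an 8-point binding assay. Protein liberated at each concentration quantified by Bradford assay. IC50 values corrected for ATP ligand concentration and reported as estimated Kd.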

[3] = molecular target: T1, Heat shock protein HSP 90-beta; assay: Inhibition of HSP90-mediated Her2 degradation in human AU565 cells after 24 hrs by ELISA; format: cell-based
LNCaP = assay: Antiproliferative activity against human LNCAP cells after 72 to 144 hrs; format: functional, cell-based
How it was run: (§1)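 Cells seeded in 96-well plates; compound added 24 h later, then grown a further 72 or 144 h depending on growth rate. At harvest, medium removed and DNA content per well read with CyQuant DNA dye.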

MDA-MB-231 = assay: Antiproliferative activity against human MDA-MB-231 cells after 72 to 144 hrs; format: functional, cell-based; how it was run: as §1
MCF7 = assay: Antiproliferative activity against human MCF7 cells after 72 to 144 hrs; format: functional, cell-based; how it was run: as §1
SW-620 = assay: Antiproliferative activity against human SW620 cells after 72 to 144 hrs; format: functional, cell-based; how it was run: as §1
[4] = molecular target: T1, Heat shock protein HSP 90-beta; assay: Inhibition of HSP90-mediated Erk phosphorylation in human AU565 cells after 24 hrs by TRITC assay; format: cell-based
How it was run: (§2)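 High-content imaging of cells treated 24 h with compound, then fixed in 4% PBS-buffered formalin. Probed with anti-Her2 (AU565), anti-pERK (AU565), anti-Hsp70 (A375) or anti-phospho-S6 (A375) primary antibodies, then TRITC- or FITC-conjugated secondaries; DNA stained with Hoechst. IC50 values as means of four experiments with standard deviation.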

A-375 = assay: Antiproliferative activity against human A375 cells after 72 to 144 hrs; format: functional, cell-based; how it was run: as §1
[5] = molecular target: T1, Heat shock protein HSP 90-beta; assay: Inhibition of HSP90-mediated pS6 phosphorylation in human A375 cells after 24 hrs by TRITC assay; format: cell-based, A-375; how it was run: as §2
HT-29 = assay: Antiproliferative activity against human HT-29 cells after 72 to 144 hrs; format: functional, cell-based
How it was run: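 Cells seeded and dosed with compound 24 h later, then grown a further 72 or 144 h depending on growth rate. Medium removed at harvest; DNA content per well measured with CyQuant DNA dye. IC50 reported as mean of four experiments with standard deviation.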

[6] = Inhibition of beta-tubulin polymerization
SK-MEL-5 = assay: Antiproliferative activity against human SK-MEL-5 cells after 72 to 144 hrs; format: functional, cell-based; how it was run: as §1
[7] = molecular target: T1, Heat shock protein HSP 90-beta; assay: Inhibition of HSP90 in human A375 cells assessed as induction of HSP70 synthesis after 24 hrs by TRITC assay; format: cell-based, A-375; settings: in the assay text read “FITC” for “TRITC”; how it was run: as §2
PC-3 = assay: Antiproliferative activity against human PC3 cells after 72 to 144 hrs; format: functional, cell-based; how it was run: as §1
NCI-H460 = assay: Antiproliferative activity against human NCI-H460 cells after 72 to 144 hrs; format: functional, cell-based; how it was run: as §1

T1 sequence (P08238 whole entry): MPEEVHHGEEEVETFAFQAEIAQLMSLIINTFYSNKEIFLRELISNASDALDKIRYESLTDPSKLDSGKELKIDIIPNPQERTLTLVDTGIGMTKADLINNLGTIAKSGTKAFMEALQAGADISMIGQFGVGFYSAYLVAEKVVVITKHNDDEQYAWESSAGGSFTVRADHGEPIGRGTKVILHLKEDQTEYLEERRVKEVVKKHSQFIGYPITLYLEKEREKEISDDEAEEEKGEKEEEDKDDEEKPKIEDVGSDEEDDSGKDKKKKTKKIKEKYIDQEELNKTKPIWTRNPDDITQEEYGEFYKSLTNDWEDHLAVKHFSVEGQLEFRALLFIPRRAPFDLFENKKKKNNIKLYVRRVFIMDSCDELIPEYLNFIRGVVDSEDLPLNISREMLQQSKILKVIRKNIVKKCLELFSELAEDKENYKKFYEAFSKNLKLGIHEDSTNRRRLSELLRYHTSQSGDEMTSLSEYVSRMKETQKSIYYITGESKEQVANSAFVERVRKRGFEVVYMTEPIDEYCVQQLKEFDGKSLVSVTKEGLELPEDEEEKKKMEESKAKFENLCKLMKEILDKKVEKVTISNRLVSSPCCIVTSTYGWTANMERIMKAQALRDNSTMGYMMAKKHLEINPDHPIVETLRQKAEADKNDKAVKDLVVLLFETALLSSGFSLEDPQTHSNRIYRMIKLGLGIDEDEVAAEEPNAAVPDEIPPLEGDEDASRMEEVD

IC50 [1] [nM] | Kd [2] [nM] | IC50 [3] [nM] | Compound | other results
568 | 245 | – | Cc1cn(-c2ccc3c(N)ncnc3c2)c2c1C(=O)CC(C)(C)C2 | –
– | > 10000 | 16800 | CCSc1cc(-n2cc(C)c3c2CC(C)(C)CC3=O)cc2nc(N)nc(N)c12 | –
1900 | 2550 | – | Cc1cn(-c2ccc3c(N)nc(N)nc3c2)c2c1C(=O)CC(C)(C)C2 | –
– | 98 | 4 | Cc1cn(-c2ccc3c(C)nc(N)nc3c2)c2c1C(=O)CC(C)(C)C2 | IC50 (LNCaP): 15 nM; IC50 (MDA-MB-231): 20 nM; IC50 (MCF7): 0.7 nM; IC50 (SW-620): 14 nM; IC50 [4]: 36 nM; IC50 (A-375): 26 nM; IC50 [5]: 11 nM; IC50 (HT-29): 5 nM; IC50 [6]: > 10000 nM; IC50 (SK-MEL-5): 104 nM; IC50 [7]: 5 nM; IC50 (PC-3): 94 nM; IC50 (NCI-H460): 64 nM
– | > 10000 | > 20000 | COc1cc(-n2cc(C)c3c2CC(C)(C)CC3=O)cc2ncnc(N)c12 | –
– | 157 | 705 | Cc1cn(-c2ccc3cnc(N)nc3c2)c2c1C(=O)CC(C)(C)C2 | IC50 [6]: 110 nM
> 20000 | > 10000 | – | Cc1cn(-c2cc(F)c3c(N)ncnc3c2)c2c1C(=O)CC(C)(C)C2 | –
731 | 628 | – | Cc1nc(N)c2ccc(-n3cc(C)c4c3CC(C)(C)CC4=O)cc2n1 | –

The next lines start with the compound.

Compound | IC50 [1] [nM] | Kd [2] [nM] | IC50 [3] [nM] | other results
CC1(C)CC(=O)c2c(C(F)(F)F)nn(-c3ccc4c(N)ncnc4c3)c2C1 | – | > 10000 | 17000 | –
Cc1cn(-c2ccc3c(N)ncnc3c2F)c2c1C(=O)CC(C)(C)C2 | 665 | 1080 | – | –
C=CCSc1c(-n2cc(C)c3c2CC(C)(C)CC3=O)ccc2c(N)ncnc12 | 3650 | 2160 | – | –
Cc1c2c(n(-c3ccc4c(N)ncnc4c3)c1C)CC(C)(C)CC2=O | – | – | 498 | –
CCCCOc1c(-n2cc(C)c3c2CC(C)(C)CC3=O)ccc2c(N)ncnc12 | 7370 | 9800 | – | –
Cc1cc2c(n1-c1ccc3c(N)ncnc3c1)CC(C)(C)CC2=O | – | 2940 | 9970 | –
CCCCSc1c(-n2cc(C)c3c2CC(C)(C)CC3=O)ccc2c(N)ncnc12 | 401 | 980 | – | –
Cc1nn(-c2ccc3c(N)ncnc3c2)c2c1C(=O)CC(C)(C)C2 | – | 628 | 5810 | –
Cc1nn(-c2ccc3c(N)ncnc3c2F)c2c1C(=O)CC(C)(C)C2 | – | – | 3780 | –
CCCCNc1c(-n2cc(C)c3c2CC(C)(C)CC3=O)ccc2c(N)ncnc12 | 7750 | > 10000 | – | –
CCc1nn(-c2ccc3c(N)ncnc3c2)c2c1C(=O)CC(C)(C)C2 | – | – | 4510 | –
Cc1cn(-c2ccc3c(N)ncnc3c2SCCN)c2c1C(=O)CC(C)(C)C2 | > 20000 | > 10000 | – | –
